Source: PMC4123937 (Molecular Pharmaceutics, 2014)

Test system: 4T1 mammary tumors
Assay type: in vivo, mouse (BALB/c)
Conditions: Alexa546-pHLIP i.v., time points 2, 4, 24, 48 h
In short: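 Female BALB/c mice, s.c. 4T1 cells (8 × 10^5 cells/0.1 mL) in right flank; used at ~6 mm tumor diameter. Single tail-vein dose of 5 nmol (100 μL of 50 μM) Alexa546-labeled peptide in PBS. Necropsy at 2, 4, 24, 48 h; excised tumor, muscle, kidney, liver imaged immediately; mean fluorescence intensity quantified. Six mice per construct.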

Row | Sequence | Time postinjection of maximal renal fluorescence signal (kidney) | Time postinjection of maximum fluorescence signal in tumor (4T1 tumor)
1 | ACDDQNPWRAYLDLLFPTDTLLLDLLW [Var3] | 24 h | –
2 | ACEEQNPWARYLEWLFPTETLLLEL [Var7] | – | 4 h
